Target: OR4E1 (Homo sapiens) (UniProt P0C645)
Settings: stereoisomer not certain
In short: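 Whether a receptor–molecule pair is responsive (active) rests on the original authors' judgment that its measured signal was statistically different from baseline. Pairs without that judgment are non-responsive (inactive). Sources used varied assay methods, commonly transient luciferase assays in mammalian cell lines.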
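Also: active if original authors judged signal statistically different from baseline.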

Sequence of OR4E1 (Homo sapiens) (P0C645 whole entry): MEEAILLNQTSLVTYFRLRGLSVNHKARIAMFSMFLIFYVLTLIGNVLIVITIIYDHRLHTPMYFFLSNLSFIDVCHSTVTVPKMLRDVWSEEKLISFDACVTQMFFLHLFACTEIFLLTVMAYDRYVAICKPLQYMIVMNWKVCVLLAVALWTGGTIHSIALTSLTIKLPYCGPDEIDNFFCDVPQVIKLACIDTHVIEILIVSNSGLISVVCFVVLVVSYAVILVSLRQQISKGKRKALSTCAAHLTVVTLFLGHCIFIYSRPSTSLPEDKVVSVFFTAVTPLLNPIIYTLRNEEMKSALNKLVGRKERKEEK

| SMILES | odorant receptor agonist call |
| --- | --- |
| CC1CCCCCCCCCCCCC(=O)C1 (configuration not stated) | inactive |
| CC(=O)c1c(C)c([N+](=O)[O-])c(C(C)(C)C)c([N+](=O)[O-])c1C | inactive |

Source: the M2OR odorant receptor database
